Test results as given in ChEMBL document CHEMBL4152234, “Aminobenzothiazole derivatives stabilize the thermolabile p53 cancer mutant Y220C and show anticancer activity in p53-Y220C cell lines” (Eur J Med Chem, 2018).
Calls of active or inactive are those of the source. The calls are words filed in the database; no cut-off is given here.

How the values were obtained:
Format in all cases: cell-based
[1] = system: Cellular tumor antigen p53 (Homo sapiens), P04637 [Y220C]; assay: Activation of p53 Y220C mutant in human NUGC3 cells assessed as change in ESR1 mRNA level at 60 uM after 18 hrs by RT-PCR method relative to control
Method in brief: (§1)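 p53 signalling qPCR array covering 84 genes. Cells were exposed for 18 h, with 0.5% DMSO in both compound and control samples. Total RNA was extracted and purified. Fold-changes were calculated by ΔΔCt using β2-microglobulin (B2M) as the housekeeping gene. Two independent biological replicates were run per cell line.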

[2] = system: Cellular tumor antigen p53 (Homo sapiens), P04637 [Y220C]; assay: Activation of p53 Y220C mutant in human NUGC3 cells assessed as change in TSC1 mRNA level at 60 uM after 18 hrs by RT-PCR method relative to control
Method in brief: (§2)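 p53 signalling qPCR array covering 84 p53 pathway genes. Cells were exposed for 18 h, and compound and control wells both held 0.5% DMSO. Total RNA was extracted and purified. Fold-changes were calculated by the ΔΔCt method against the untreated sample, with β2-microglobulin (B2M) as the housekeeping gene. Each cell line was run in two independent biological replicates.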

[3] = target: T1, Cellular tumor antigen p53 (Homo sapiens, UniProt P04637); assay: Activation of p53 in human NUGC4 cells assessed as change in TNF mRNA level at 60 uM after 18 hrs by RT-PCR method relative to control; conditions: read-out: FC
[4] = system: Cellular tumor antigen p53 (Homo sapiens), P04637 [Y220C]; assay: Activation of p53 Y220C mutant in human NUGC3 cells assessed as change in CHEK2 mRNA level at 60 uM after 18 hrs by RT-PCR method relative to control; method in brief: as §1
[5] = target: T1, Cellular tumor antigen p53; assay: Activation of p53 in human NUGC4 cells assessed as change in TADA3 mRNA level at 60 uM after 18 hrs by RT-PCR method relative to control; conditions: read-out: FC
[6] = system: Cellular tumor antigen p53 (Homo sapiens), P04637 [Y220C]; assay: Activation of p53 Y220C mutant in human NUGC3 cells assessed as change in EI24 mRNA level at 60 uM after 18 hrs by RT-PCR method relative to control; method in brief: as §1
[7] = system: Cellular tumor antigen p53 (Homo sapiens), P04637 [Y220C]; assay: Activation of p53 Y220C mutant in human HuH7 cells assessed as increase in NOXA mRNA level at 30 uM after 18 hrs by RT-PCR method
Method in brief: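 Real-time PCR. Cells were treated for 18 h, with 0.5% DMSO in both compound and control samples. Relative mRNA levels were quantified by the ΔΔCt method as fold-change against the untreated sample. Each sample was measured in triplicate, and data are given as mean ± SEM with an unpaired t-test.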

[8] = target: T1, Cellular tumor antigen p53; assay: Activation of p53 in human NUGC4 cells assessed as change in PRC1 mRNA level at 60 uM after 18 hrs by RT-PCR method relative to control; conditions: read-out: FC
[9] = target: T1, Cellular tumor antigen p53; assay: Activation of p53 in human NUGC4 cells assessed as change in BCL2A1 mRNA level at 60 uM after 18 hrs by RT-PCR method relative to control; conditions: read-out: FC; method in brief: as §2
[10] = target: T1, Cellular tumor antigen p53; assay: Activation of p53 in human NUGC4 cells assessed as change in BBC3 mRNA level at 60 uM after 18 hrs by RT-PCR method relative to control; conditions: read-out: FC; method in brief: as §2
[11] = system: Cellular tumor antigen p53 (Homo sapiens), P04637 [Y220C]; assay: Activation of p53 Y220C mutant in human NUGC3 cells assessed as change in PTEN mRNA level at 60 uM after 18 hrs by RT-PCR method relative to control; method in brief: as §2
[12] = system: Cellular tumor antigen p53 (Homo sapiens), P04637 [Y220C]; assay: Activation of p53 Y220C mutant in human NUGC3 cells assessed as change in KRAS mRNA level at 60 uM after 18 hrs by RT-PCR method relative to control; method in brief: as §2
[13] = target: T1, Cellular tumor antigen p53; assay: Activation of p53 in human NUGC4 cells assessed as change in APAF1 mRNA level at 60 uM after 18 hrs by RT-PCR method relative to control; conditions: read-out: FC; method in brief: as §2
[14] = system: Cellular tumor antigen p53 (Homo sapiens), P04637 [Y220C]; assay: Activation of p53 Y220C mutant in human NUGC3 cells assessed as change in PCNA mRNA level at 60 uM after 18 hrs by RT-PCR method relative to control; method in brief: as §2
[15] = system: Cellular tumor antigen p53 (Homo sapiens), P04637 [Y220C]; assay: Activation of p53 Y220C mutant in human NUGC3 cells assessed as change in TP63 mRNA level at 60 uM after 18 hrs by RT-PCR method relative to control; method in brief: as §2
[16] = system: Cellular tumor antigen p53 (Homo sapiens), P04637 [Y220C]; assay: Activation of p53 Y220C mutant in human NUGC3 cells assessed as change in DNMT1 mRNA level at 60 uM after 18 hrs by RT-PCR method relative to control; method in brief: as §1
[17] = system: Cellular tumor antigen p53 (Homo sapiens), P04637 [Y220C]; assay: Activation of p53 Y220C mutant in human NUGC3 cells assessed as change in E2F3 mRNA level at 60 uM after 18 hrs by RT-PCR method relative to control; method in brief: as §1
[18] = target: T1, Cellular tumor antigen p53; assay: Activation of p53 in human NUGC4 cells assessed as change in BAX mRNA level at 60 uM after 18 hrs by RT-PCR method relative to control; conditions: read-out: FC; method in brief: as §2
[19] = system: Cellular tumor antigen p53 (Homo sapiens), P04637 [Y220C]; assay: Activation of p53 Y220C mutant in human NUGC3 cells assessed as change in TRAF2 mRNA level at 60 uM after 18 hrs by RT-PCR method relative to control; method in brief: as §2
[20] = target: T1, Cellular tumor antigen p53; assay: Activation of p53 in human NUGC4 cells assessed as change in GML mRNA level at 60 uM after 18 hrs by RT-PCR method relative to control; conditions: read-out: FC
Method in brief: (§3)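 p53 signaling qPCR array of 84 p53-pathway genes. Cells were treated in 6-well plates for 18 h with 0.5% DMSO in compound and control samples. Total RNA was extracted and fold-changes were obtained by the ΔΔCt method against untreated control, with β2-microglobulin (B2M) as housekeeping gene. Two independent biological replicates per cell line.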

[21] = target: T1, Cellular tumor antigen p53; assay: Activation of p53 in human NUGC4 cells assessed as change in CCNE1 mRNA level at 60 uM after 18 hrs by RT-PCR method relative to control; conditions: read-out: FC; method in brief: as §3
[22] = target: T1, Cellular tumor antigen p53; assay: Activation of p53 in human NUGC4 cells assessed as change in ESR1 mRNA level at 60 uM after 18 hrs by RT-PCR method relative to control; conditions: read-out: FC; method in brief: as §3
[23] = target: T1, Cellular tumor antigen p53; assay: Activation of p53 in human NUGC4 cells assessed as change in TRAF2 mRNA level at 60 uM after 18 hrs by RT-PCR method relative to control; conditions: read-out: FC
[24] = target: T1, Cellular tumor antigen p53; assay: Activation of p53 in human NUGC4 cells assessed as change in RB1 mRNA level at 60 uM after 18 hrs by RT-PCR method relative to control; conditions: read-out: FC
[25] = system: Cellular tumor antigen p53 (Homo sapiens), P04637 [Y220C]; assay: Activation of p53 Y220C mutant in human NUGC3 cells assessed as change in TP53BP2 mRNA level at 60 uM after 18 hrs by RT-PCR method relative to control; method in brief: as §2
[26] = target: T1, Cellular tumor antigen p53; assay: Activation of p53 in human NUGC4 cells assessed as change in MSH2 mRNA level at 60 uM after 18 hrs by RT-PCR method relative to control; conditions: read-out: FC; method in brief: as §3
[27] = target: T1, Cellular tumor antigen p53; assay: Activation of p53 in human NUGC4 cells assessed as change in EGR1 mRNA level at 60 uM after 18 hrs by RT-PCR method relative to control; conditions: read-out: FC; method in brief: as §3
[28] = system: Cellular tumor antigen p53 (Homo sapiens), P04637 [Y220C]; assay: Activation of p53 Y220C mutant in human NUGC3 cells assessed as change in TNFRSF10D mRNA level at 60 uM after 18 hrs by RT-PCR method relative to control; method in brief: as §2

Structure (SMILES): CCNC(=O)c1c(O)c(I)c(-n2cccc2)c2sc(N(CC)CC)nc12
- fold change (FC) [1]: 2.3
- fold change (FC) [2]: 1.3
- fold induction at 60 µM [3]: 1.1
- fold change (FC) [4]: 1.1
- fold induction at 60 µM [5]: 1
- fold change (FC) [6]: 0.8
- Activity [7]: Active
- fold induction at 60 µM [8]: 0.8
- fold induction at 60 µM [9]: 6.1
- fold induction at 60 µM [10]: 1.3
- fold change (FC) [11]: 1.1
- fold change (FC) [12]: 1.2
- fold induction at 60 µM [13]: 1
- fold change (FC) [14]: 0.8
- fold change (FC) [15]: 1.5
- fold change (FC) [16]: 1.2
- fold change (FC) [17]: 1.3
- fold induction at 60 µM [18]: 0.8
- fold change (FC) [19]: 1.4
- fold induction at 60 µM [20]: 1.9
- fold induction at 60 µM [21]: 0.5
- fold induction at 60 µM [22]: 8.1
- fold induction at 60 µM [23]: 0.8
- fold induction at 60 µM [24]: 0.8
- fold change (FC) [25]: 1.8
- fold induction at 60 µM [26]: 0.7
- fold induction at 60 µM [27]: 0.7
- fold change (FC) [28]: 1
